Shown are actives, neighbours in structure and some others; about 2.1% of the full set was active somewhere.
APJ agonist: agonists of human apelin receptor APJ, primary screen, CHO-K1 cells, PathHunter beta-arrestin, luminescence | P35414 | 0% DMSO wells, 100% apelin | activation, % at 20 µM | 330,000 compounds, 0.11% hits | AID 2520, 2010;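 active = activation more than six SD over the plate average, tested at 20 µM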
Target sequence (P35414 whole entry, looked up): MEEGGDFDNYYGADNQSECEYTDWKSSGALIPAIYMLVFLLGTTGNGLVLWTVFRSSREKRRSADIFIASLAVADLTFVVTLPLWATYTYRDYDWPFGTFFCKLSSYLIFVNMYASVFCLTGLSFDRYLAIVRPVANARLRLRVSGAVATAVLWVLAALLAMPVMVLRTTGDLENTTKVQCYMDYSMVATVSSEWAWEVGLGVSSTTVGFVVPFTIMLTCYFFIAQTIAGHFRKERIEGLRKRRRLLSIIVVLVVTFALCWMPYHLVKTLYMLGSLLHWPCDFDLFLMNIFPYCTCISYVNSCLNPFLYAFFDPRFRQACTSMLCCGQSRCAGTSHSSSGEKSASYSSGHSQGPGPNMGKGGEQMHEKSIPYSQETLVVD
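Material: CHO-K1 APJ beta-arrestin complementation cell line; Input: cell density 1000 per well; Incubation: compound stimulation 90 min at 25 °C, detection 60 min; Signal: luminescence from split beta-galactosidase complementation, Galacton Star/Emerald II substrate; Controls: DMSO-only wells as negative, 10 nM Apelin-13 as positive control.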
CCR6 antag: CCR6 receptor antagonists, primary screen, cell-based, CHO-K1, luminescence, beta-arrestin, uHTS. 340,000 compounds, 0.49% hits. CHO-K1 CCR6 PathHunter beta-arrestin, CCL20-stimulated. inhibition, % at 20 µM. C-C chemokine receptor type 6 (Homo sapiens), P51684;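 active = compounds whose inhibition of the agonist-driven luminescence signal at 20 µM reaches about 50%, limit read from the data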;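 note: cells stimulated with CCL20 at 14 nM final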
HTR2A ag: mouse Htr2a agonists via beta-arrestin recruitment, primary screen, cell-based, luminescence; 5-hydroxytryptamine receptor 2A (Mus musculus), P35363; CHO-K1 mHTR2A beta-arrestin complementation; percent of 30 µM serotonin response; activation, % at 7.6 µM; 360,000 compounds, 0.66% hits; AID 624169, 2012;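 active = activation above a run cutoff, the mean activation of all tested compounds plus 3 SD, cut at about 14% in these data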
EBI2 block: EBI2 receptor antagonists, beta-arrestin recruitment, primary screen, cell-based, luminescence, 7a,25-OHC stimulation, uHTS. G-protein coupled receptor 183 (Homo sapiens), P32249. 7a,25-OHC stimulated. inhibition, % at 5 µM. 360,000 compounds, 0.81% hits; in the data active = inhibition above about 38%;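 note: enzyme fragment complementation signal reports receptor beta-arrestin coupling in cells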
APJ antag: antagonists of human apelin receptor APJ, primary screen, CHO-K1 cells, beta-arrestin complementation, luminescence. P35414. inhibition, % at 20 µM. 330,000 compounds, 0.32% hits. AID 2521, 2010;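 active = inhibition above about 40% at 20 µM, limit read from the data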;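 note: cells challenged with 10 nM apelin-13 agonist together with compound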
CXCR6 inh: CXCR6 receptor inhibitors, primary screen, cell-based, beta-arrestin, luminescence, CHO-K1 PathHunter, 1536-well | C-X-C chemokine receptor type 6 (Homo sapiens), O00574 | AID 602244, 2012 | inhibition, % at 20 µM | 360,000 compounds, 0.36% hits; in the data active = inhibition above about 34%, passing the limit was not always enough;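 note: antagonist mode with CXCL16 agonist at 10 nM final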
APJ antag conf: APJ antagonists blocking beta-arrestin recruitment, confirmation, cell-based, luminescence, single concentration, uHTS hits; inhibition, % at 20 µM; 950 compounds, 66% hits; antagonist mode; shares compounds with APJ antag; in the data active = inhibition above about 50%
CXCR6 confirm: CXCR6 receptor antagonists, confirmation, cell-based, single concentration, beta-arrestin, luminescence | shares compounds with CXCR6 inh | inhibition, % at 20 µM | CHO-K1 CXCR6 PathHunter beta-arrestin | 700 compounds, 65% hits;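 active = mean inhibition over four retests above 40%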;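 note: receptor stimulated with 10 nM CXCL16 agonist; beta-galactosidase fragment complementation upon beta-arrestin recruitment to receptor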
Numbers stand for hits; – = inactive; · = no result given.

SMILES | APJ agonist | CCR6 antag | HTR2A ag | EBI2 block | APJ antag | CXCR6 inh | APJ antag conf | CXCR6 confirm
Cc1ccc(C2(c3ccccc3)NC(=O)N(CC(=O)N3CC(=O)Nc4ccccc43)C2=O)cc1C (stereo not drawn) | – | – | – | – | – | – | · | ·
Cc1ccc(C(=O)NCCNC(=O)c2ccc(C)o2)o1 | – | – | – | – | – | – | · | ·
O=C(CNC(=O)c1ccco1)NCC(c1ccco1)N1CCCCC1 (stereo not drawn) | – | – | – | – | – | – | · | ·
O=C(COc1ccc(-c2ccccc2)cc1)N1CCN(C(=O)c2cccnc2)CC1 | – | – | – | – | – | – | · | ·
O=C(NCc1cccnc1)c1ccc(-c2ccc(Cl)cc2)o1 | – | – | – | – | – | – | · | ·
NC(=O)c1ccccc1NCC(=O)c1ccc(Cl)cc1 | – | 105.0 | – | – | 101.4 | 80.1 | 136.4 | 46.1
CCS(=O)(=O)c1ncc(Cl)c(C(=O)Nc2ccc(S(=O)(=O)N3CCCC(C)C3)cc2)n1 (stereo not drawn) | – | 94.0 | – | 50.2 | 77.7 | 87.2 | 104.2 | 77.9
CCOc1ccc(NC(=O)N2CCN(S(C)(=O)=O)CC2)cc1 | – | – | – | – | – | – | · | ·
COC(=O)c1ccc2c(c1)C(C)(C)C(/C=C/c1ccccc1O)=[N+]2C | – | 89.5 | – | – | 62.9 | 67.9 | 124.2 | 93.0
FC(F)(F)c1cnc(NNC(=S)Nc2cccnc2)c(Cl)c1 | – | 87.3 | – | – | 63.0 | 70.7 | 65.0 | 66.6
O=c1ccncn1C1OC(CO)C(O)C1O (stereo not drawn) | · | – | – | – | · | – | · | ·
CN(CCO)c1cc(Sc2nc3ccccc3s2)c2nonc2c1[N+](=O)[O-] | – | 112.6 | – | – | 97.0 | 98.8 | 107.1 | 109.0
CCCC(=O)OCCNc1cc(Sc2nc3ccccc3[nH]2)c2nonc2c1[N+](=O)[O-] | – | 117.9 | – | – | 87.5 | 94.4 | 126.2 | 103.2
COc1ccccc1S(=O)(=O)N(C)C[C@@H]1OCc2cnnn2CCCC(=O)N([C@@H](C)CO)C[C@@H]1C | · | · | – | – | · | – | · | ·
O=C(c1cccc(C(F)(F)F)c1)N1CCN(S(=O)(=O)c2ccc(Cl)s2)CC1 | – | – | – | – | – | – | · | ·
CCOC(=O)C1CCN(C(=O)C2CCN(S(=O)(=O)N3CCC4(CC3)OCCO4)CC2)CC1 | – | – | – | – | – | – | · | ·
Cc1ccccc1NC(=S)NNc1ncc(C(F)(F)F)cc1Cl | – | 69.6 | – | – | 44.7 | 44.7 | 70.3 | 52.6
CC1=C(C(=O)N(C)C)CC(CC(=O)NCC2CCCCC2)C(=O)N1Cc1ccccc1 (stereo not drawn) | · | · | – | – | · | – | · | ·
CCOC(=O)C1=CN(Cc2cccc(-c3ccc(F)cc3)c2)S(=O)(=O)N(C)C1C (stereo not drawn) | · | – | – | – | · | – | · | ·
CCCCN(CC(=O)NC1CCCC1)C(=O)C(=O)Nc1ccc2c(c1)OCCO2 | – | – | – | – | – | – | · | ·
CCOC(=O)c1c(-c2ccc(C)o2)csc1NC(=S)NC(=O)N(C)C | – | · | – | – | 45.5 | 44.4 | – | 62.1
COc1ccc2cc(C)c3nnc(SCc4cccnc4)n3c2c1 | – | – | – | – | 40.4 | – | – | ·
C=CCn1c(=O)c2c(nc3n2CC(C)CN3c2cccc(OC)c2)n(C)c1=O (stereo not drawn) | – | 58.8 | – | – | 48.2 | 49.3 | 77.1 | 51.0
COc1ccc2nc(N(Cc3ccccc3)C(=O)CCNC(C)=O)sc2c1 | – | – | – | – | – | – | · | ·
CC(=O)OCCN(C)c1cc(SC(C)C)c2nonc2c1[N+](=O)[O-] | – | – | – | – | – | – | · | ·
SMILES | APJ agonist | CCR6 antag | HTR2A ag | EBI2 block | APJ antag | CXCR6 inh | APJ antag conf | CXCR6 confirm
CCC1CCCCN1S(=O)(=O)c1ccc(NC(=O)c2nc(S(C)(=O)=O)ncc2Cl)cc1 (stereo not drawn) | – | 98.0 | – | – | 59.6 | 88.2 | 91.5 | 81.8
COc1cc2c(cc1OC)C(C)=NCC2 | – | – | – | – | – | – | · | ·
O=C(N/N=C(\c1ccccc1)c1cccnc1)c1cccc(F)c1 | – | 100.8 | – | – | 69.7 | 83.1 | 88.2 | 94.4
O=C(NNc1ncc(C(F)(F)F)cc1Cl)c1c(Cl)cccc1Cl | – | – | – | – | – | – | 64.6 | ·
Fc1ccc(NC(=S)Nc2nccs2)cc1 | – | – | – | – | 45.7 | 52.8 | 61.8 | 77.8
C/C(=N\NC(=O)C(O)c1ccccc1)c1cccnc1 (stereo not drawn) | – | – | – | – | – | – | · | ·
CCC1=NN(C(=O)c2ccc([N+](=O)[O-])cc2)C(O)(c2ccccc2)C1 (stereo not drawn) | – | 82.2 | – | – | 45.0 | 64.3 | 71.2 | 42.4
Cc1ccc(CCNc2ccc3ccccc3c2)cn1 | – | – | – | – | – | – | · | ·
C=CC[n+]1c(-c2ccc(Cl)cc2Cl)csc1Nc1c(C)n(C)n(-c2ccccc2)c1=O | – | 81.5 | – | – | 53.8 | 64.2 | 87.3 | 66.0
O=[N+]([O-])c1c(Nc2ccc(O)cc2)cc(Cl)c2nonc12 | – | 106.8 | – | 94.5 | 95.8 | 107.4 | 126.1 | 109.3
Oc1cccc2ccc(/C=C/c3c(F)cccc3Cl)nc12 | – | 55.6 | – | – | 43.8 | 47.0 | – | 58.2
COc1ccc(C(=O)NC(C(=O)NCc2ccccn2)C(C)C)cc1 (stereo not drawn) | – | – | – | – | – | – | · | ·
O=C1c2cccc3c([N+](=O)[O-])ccc(c23)C(=O)N1c1ccc(Cl)cn1 | – | 76.2 | – | 44.2 | 48.8 | 53.6 | 82.9 | 41.7
CCCCNC(=O)C(c1ccc(OCC(=O)OC)c(C(=O)OC)c1)N(CCc1c[nH]c2ccccc12)C(=O)CCCCCN1C(=O)NC(c2ccc(-c3ccccc3)cc2)C(C(=O)OCc2ccccc2)=C1C (stereo not drawn) | – | · | · | · | – | · | · | ·
Cc1ccc(/C=N/NC(=S)N2CCOCC2)cc1 | – | 76.2 | – | – | 51.1 | 49.6 | 64.7 | 73.9
CCOC(=O)Cc1csc(N/N=C\c2ccc(N(C)C)cc2)n1 | – | – | – | – | – | – | · | ·
COc1ccc2nc(NC(=O)CSC3=NCCS3)sc2c1 | – | – | – | – | 41.3 | – | – | ·

High-throughput results from PubChem BioAssay.
